Sampled rows, rich in hits. Any-hit rate of the full collection: about 2.1%.
DENV2 CPE = DENV2-induced cell death inhibition; DENV2-infected cells, cytopathic effect rescue, plate reader; CPE inhibition, % at 9.99 µM; actives 1.7% (n = 350,000); AID 651640; in the data active = CPE inhibition above about 20%, passing the limit was not always enough; inconclusive = no clear call, values can overlap the other calls; tested in BHK-21 cells;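 also: 0% = median of neutral control wells and 100% = median of positive control wells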
Cneo AK release = Cryptococcus neoformans lysis via adenylate kinase release | C. neoformans lysis, adenylate kinase release luminescence, 4 h; normalised: neutral wells 0, clomiphene wells 100 | lysis activity, % at 15 µM | actives 0.2% (n = 360,000);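 active = mean lysis activity across replicates of at least 80%, whatever share of replicates individually reach that level; inactive = mean lysis activity below 80%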
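Test system: log-phase Cryptococcus neoformans yeast cells; Quantity: yeast cell density of 5 × 10^6 cells/mL; Buffer or medium: YPD; Doses: single compound concentration per well; Timing: 4 h at 37 °C static, read 1 h later; Measured by: AK luminescence; Read-out basis: lysis from increased AK signal; Control set: Clomiphene as positive control.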
Statin myotox sup = suppressors of simvastatin-induced myotoxicity in C2C12 myotubes. ATP luminescence, 48 h; scaled: DMSO 0, geranylgeraniol control 100. rescue of ATP level, % at 7.49 µM. actives 0.78% (n = 330,000);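 active = mean ATP rescue above about 67%, or every replicate alone reaching that limit, limit read from the data, passing the limit was not always enough; inconclusive = no clear call, values can overlap the other calls; inactive = mean under the limit and some replicate under it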;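 also: myotubes were challenged with 10 µM simvastatin during compound exposure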
Xi reactivation = activators of X-chromosome reactivation in mouse fibroblasts; actives 0.055% (n = 360,000); XiGFP mouse fibroblasts, % GFP-positive cells imaging, 3 d; cells co-treated with 5-aza-dC sensitizer; scaled so ellipticine positive control = 100%; activation, % at 7.58 µM;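 active = mean normalized replicate activation at least 10% and every replicate at or above 10%; inconclusive = only one of the two criteria met; inactive = mean below 10% and not all replicates reach 10%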;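 also: 0% = median of on-plate neutral control wells and 100% = ellipticine 6 µM median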
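System: 68-5-11 XiGFP fibroblast line | Buffer or medium: DMEM containing 5-aza-dC | Compound: Single point | Times: Compounds 3 days, fix/stain 15 min at room temperature | Benchmarks: Positive control ellipticine, 6 µM final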
Active calls of the source: *.

`C[C@@H]1CCCCO[C@H](CN(C)C(=O)Nc2ccc(C(F)(F)F)cc2)[C@H](C)CN([C@H](C)CO)C(=O)c2cc(NC(=O)Nc3cccc4ccccc34)ccc2O1` gave DENV2 CPE 1, Cneo AK release 0, Statin myotox sup -17 and Xi reactivation 0.
Screening COc1cccc(CNC(=O)C[C@@H]2CC[C@@H](NC(=O)C3CCC3)[C@@H](CO)O2)c1 returned DENV2 CPE 1, Cneo AK release -3, Statin myotox sup -7 and Xi reactivation 0.
C[C@@H]1CN([C@@H](C)CO)C(=O)c2cc(NC(=O)Nc3cccc4ccccc34)ccc2O[C@@H](C)CCCCO[C@@H]1CN(C)S(=O)(=O)c1ccc(F)cc1 was read as DENV2 CPE 21*, Cneo AK release -2, Statin myotox sup 10 and Xi reactivation 0.
C#CCOCCOCCOCCNc1nc(N2CCN(C(=O)Cn3cc(CCO)nn3)CC2)nc(N2CCN(C(=O)[C@H]([C@@H](C)O)n3cc(CCCCN)nn3)CC2)n1 was read as DENV2 CPE 21*, Cneo AK release -1, Statin myotox sup -5 and Xi reactivation 0.
Screening COc1ccc(CNC(=O)C[C@H]2CC[C@H]3[C@@H](COc4ccc(NC(=O)C5CC5)cc4C(=O)N3C)O2)cc1 returned DENV2 CPE 1, Cneo AK release 91*, Statin myotox sup -4 and Xi reactivation 0.
`COc1ccc(N2CCc3c(C)nc4c(OC)cccc4c32)cc1` gave DENV2 CPE 0 and Xi reactivation 1.
For Cc1ccc(-c2cc(-c3ccccc3)no2)c(O)c1 the results were Cneo AK release -6 and Xi reactivation 0.
`C[C@@H]1CCCCO[C@H](CN(C)S(=O)(=O)c2ccccc2)[C@@H](C)CN([C@@H](C)CO)C(=O)c2cc(NC(=O)CCCN(C)C)ccc2O1` gave DENV2 CPE 111*, Cneo AK release 56 and Xi reactivation 0.
Screening COc1ccc(S(=O)(=O)Nc2ccc3c(c2)C(=O)N([C@H](C)CO)C[C@@H](C)[C@@H](CN(C)C(=O)NC(C)C)OCCCC[C@H](C)O3)cc1 returned DENV2 CPE -3, Cneo AK release -6 and Xi reactivation -1.
O=C(C1CCCC1)N1CC2(C1)[C@@H](c1ccccc1)[C@@H](CO)N2C(=O)c1cccnc1 was read as DENV2 CPE 11 and Xi reactivation 0.
`CCOC(=O)c1c(SC)n(-c2ccccc2)c(=S)n(-c2ccccc2)c1=O` gave DENV2 CPE inconclusive, Cneo AK release 0, Statin myotox sup -9 and Xi reactivation 0.
For O=C(Nc1ccccc1)N1C[C@@H]2[C@H](c3ccccc31)[C@@H](CO)N2Cc1ccccc1 the results were DENV2 CPE 45*, Cneo AK release -1, Statin myotox sup -13 and Xi reactivation 0.
CCN(CC)c1ccc(/C=N/N2C(=O)c3ccccc3C2=O)c(O)c1 was read as DENV2 CPE 42*, Cneo AK release 7 and Xi reactivation 0.
Screening CCS(=O)(=O)N1CCN(S(=O)(=O)c2ccc(Cl)s2)CC1 returned Cneo AK release 0 and Xi reactivation 0.
CCCCCCCCCCCCOC1OC(CO)C(O)C(O)C1NC(C)=O (stereo unspecified) was read as DENV2 CPE 23*, Cneo AK release -5 and Xi reactivation 0.
Screening CC1CCC2(CC1)Nc1ccccc1C(=O)N2c1ccccc1 (stereo unspecified) returned Cneo AK release 0.
`COc1ccc2c3c([nH]c2c1)[C@H](CO)N(C(=O)Nc1ccc(F)cc1)CC31CN(S(=O)(=O)c2cccs2)C1` gave Xi reactivation 0.
COc1ccc(/C=C2\N=C(SC)SC2=O)cc1OC was read as Cneo AK release 5 and Statin myotox sup 107*.
`C[C@@H]1CCCCO[C@@H](CN(C)C(=O)Nc2ccc(F)cc2)[C@@H](C)CN([C@H](C)CO)C(=O)c2cc(NS(=O)(=O)c3ccccc3)ccc2O1` gave DENV2 CPE 31*, Cneo AK release -5 and Xi reactivation 0.
For CO[C@@H]1CN(C)C(=O)c2ccc(NC(C)=O)cc2OC[C@@H](C)N(C(=O)C2CCC2)C[C@@H]1C the results were DENV2 CPE -9, Cneo AK release 36, Statin myotox sup 14 and Xi reactivation 0.
Screening Cc1ccc2c(c1)c(/C=C/c1cc[n+](C)cc1)c(C)n2C returned DENV2 CPE -6, Cneo AK release 0, Statin myotox sup -78 and Xi reactivation 106*.
C[C@@H]1CN([C@H](C)CO)C(=O)c2cc(NC(=O)Cn3cnnn3)ccc2O[C@@H]1CN(C)Cc1ccc(C(=O)Nc2ccccc2N)cc1 was read as DENV2 CPE 17, Cneo AK release 4, Statin myotox sup 105* and Xi reactivation 0.
`C[C@@H]1CCCCO[C@@H](CN(C)C(=O)CCC(F)(F)F)[C@@H](C)CN([C@H](C)CO)C(=O)c2cc(NC(=O)Nc3ccc4c(c3)OCO4)ccc2O1` gave DENV2 CPE 42*, Cneo AK release 1, Statin myotox sup 38 and Xi reactivation 0.
`Cc1noc(C)c1NC(=O)N(C)C[C@@H]1Oc2ccc(NC(=O)NC3CCCCC3)cc2CC(=O)N([C@H](C)CO)C[C@H]1C` gave DENV2 CPE 32*, Cneo AK release -5, Statin myotox sup 27 and Xi reactivation -1.
`COc1ccccc1N1CCN(C(=O)c2cc(-c3ccc(F)cc3)[nH]c2C)CC1` gave DENV2 CPE -7, Cneo AK release 3, Statin myotox sup 119* and Xi reactivation 0.
`O=C(CC1CC1)N1CC2(C1)[C@H](c1ccccc1)[C@H](CO)N2Cc1ccccn1` gave DENV2 CPE 23* and Xi reactivation 0.
Screening CN1C(=O)c2cc(NC(=O)c3cccc(F)c3)ccc2OC[C@H]2O[C@H](CC(=O)NCC3CCCCC3)CC[C@@H]21 returned DENV2 CPE 12, Cneo AK release -6, Statin myotox sup 36 and Xi reactivation 0.
Cn1cnc(S(=O)(=O)N[C@H]2CC[C@@H](CC(=O)NCC3CC3)O[C@@H]2CO)c1 was read as DENV2 CPE -3 and Xi reactivation 0.
For CO[C@@H]1CN(C)C(=O)c2ccc(NC(=O)CC(F)(F)F)cc2OC[C@@H](C)N(CC2CC2)C[C@@H]1C the results were DENV2 CPE -10 and Xi reactivation 0.
Screening COC(=O)c1c(NC(=O)CCCC(=O)O)sc(C)c1C returned Cneo AK release 0.

From PubChem
